Entries after “also recorded” stand apart in the source; their conditions may differ. Read-outs that look alike come from different tables or passages of the source. Non-standard residues stand in square brackets, D forms with d.
Tests used:
breast carcinoma = details: ref [20]; cited from earlier work
CXCR4 [1] = details: ref [15]; cited from earlier work
glioma cell invasion = details: ref [6]; cited from earlier work
[2] = tested on: ERK activation (activated human T cells); experiment: CXCL12-induced ERK phosphorylation; type: cell-based
How it was run: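 About 10 million activated T cells per 0.5 ml per treatment, pretreated with test compound (20µM) for 30 min at 37°C. CXCL12 was then added to 10nM final. Cells were washed, harvested and lysed in RIPA buffer with protease and phosphatase inhibitors at 1, 3 and 10 min. Protein was measured by Bradford. 30μg lysate was run on 4-20% SDS-PAGE, blotted to nitrocellulose, and phospho-ERK detected by ECL.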

[3] = tested on: CXCR4 mediated HIV viral entry; details: ref [19]; cited from earlier work
pancreatic carcinoma = details: ref [21]; cited from earlier work
[4] = ref [22]; cited from earlier work
GHS-R = details: cited from earlier work
[5] = tested on: CXCR4 (GHOST-CXCR4 cells); experiment: Fluorokine; type: binding
HIV1-IIIB (CXCR4 tropic) = experiment: HIV1-IIIB propagation in activated PBMCs; type: cell-based, HIV-1; details: activated human PBMCs
How it was run: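 PBMCs were activated 3 days with PHA 5μg/ml and IL-2 10 units/ml, then washed into cRPMI at 10^6/ml. Cells were pretreated 30 min at 37°C with the test compound and infected with HIV1-IIIB (10ng/ml p24) for 3 h. Cells were washed, replated at 500,000/ml in triplicate, and compound re-added. Supernatant p24 was measured by ELISA on days 3, 6 and 9 and expressed as % of virus-only control. Three donors were used.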

[6] = tested on: CXCR4 (primary human T cells); experiment: CXCL12-induced T cell Transwell chemotaxis; type: cell-based; details: CXCL12 10nM, 5 h 37°C, mean ±SEM of three experiments
obese mice = details: ref [24], cited from earlier work
CXCR4 [7] = experiment: CXCR4 binding and activity, overall statement; type: cell-based, human; details: T cells and PBMCs; summary statement
[8] = tested on: CXCR4 (primary human T cells); experiment: CXCL12-induced intracellular calcium mobilization in primary human T cells; type: cell-based; details: Fura-2AM, CXCL12 10nM
How it was run: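 Human T cells were enriched from Ficoll-isolated PBMCs on T-cell enrichment columns, loaded with Fura-2-AM, and washed. They were then pretreated 20 min with the test compound at various concentrations. CXCL12 was added to 10nM final. Ca++ release was monitored in a luminescence spectrometer (ex 340 and 380 nm, em 510 nm) and expressed as the 340/380 ratio. At least three experiments were run.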

[9] = obese mice, repeated administration

In the case of `c1cc(CN2CCCNCCNCCCNCC2)ccc1CN1CCCNCCNCCCNCC1` [AMD3100], the “effect on metastasis of breast carcinoma” value (breast carcinoma) is listed as “blocks”, the CXCR4 blocking (CXCR4 [1]) is listed as “potent CXCR4 [15] blocking agent” and the “effect on glioma cell invasion” value (glioma cell invasion) is listed as “blocks glioma cell invasion”. For the same molecule, the “block of ERK activation after CXCL12 treatment” value ([2]; activated human T cells, 10^-6M AMD3100, data not shown) was 80%, the “effect on CXCR4 mediated HIV viral entry” value [3] was “block CXCR4 mediated HIV viral entry” and the “effect on metastasis of pancreatic carcinoma” value (pancreatic carcinoma) was “blocks”. The “effect on allergy and collagen induced arthritis” value [4] was “decreases allergy and collagen induced arthritis”.
For H-H[dW]AW[dF]K-NH2 [GHRP-6], the “activity at GHS-R” value (GHS-R; ref [9]) is given as “GHS-R agonist”.
In the case of H-H[dW][dK]W[dF]K-NH2 [DLS], the “effect on chemokine ligand binding” value ([5]; 1/4/16 μg DLS, 30 min 37°C, flow cytometry MFI) is reported as “blocks chemokine ligand binding to receptor-positive cells”, the “amount required for the observed inhibition of CXCL12 binding” value ([5]; GHOST-CXCR4 cells, flow cytometry, AMD3100 data not shown) is reported as “microgram quantities” and the “effect on CXCR4-mediated HIV-1 entry and propagation” value (HIV1-IIIB (CXCR4 tropic)) is reported as “partially blocks CXCR4-mediated HIV-1 entry and propagation”. The “effect on CXCL12-induced T cell migration” value [6] was “marked dose dependent inhibition; also recorded: inhibits CXCL12 induced activated T cell chemotaxis”, the body weight (obese mice; [9]) was “reduce body weight in obese mice” and the “glycemic control and insulin resistance” value (obese mice; [9]) was “improve their glycemic control and insulin resistance”. The muscle mass (obese mice; obese mice) was “without affecting the muscle mass”, the “size of abdominal fat pads” value (obese mice; obese mice) was “reduced the size of abdominal fat pads” and the adverse side effects (obese mice; rodent models) was “without any adverse side effects”. For the same molecule, the “effect on CXCL12 binding and activity through CXCR4” value (CXCR4 [7]) was “block CXCL12 binding and activity through CXCR4; also recorded: modestly inhibit the binding and activity of CXCR4 receptor in human T cells”, the “effect on ERK activation in response to CXCL12” value ([2]; DLS 20μM, 30 min 37°C, CXCL12 10nM, Western blot) was “very modestly blocks ERK activation” and the “effect on CXCL12-induced calcium flux” value [8] was “markedly inhibited in a dose dependent fashion; also recorded: partially inhibits CXCL12-induced Ca++ release; also recorded: modest inhibition of calcium mobilization”. The “activity at GHS-R” value (GHS-R; ref [8], [9]) was “selective GHS-R antagonist”.

From publication PMC3248652 (International Journal of Biological Sciences, 2011)
